Holding throughout (type): ADME
Data set [1] addresses T1, UDP-glucuronosyltransferase 1A10 (Homo sapiens, UniProt Q9HAW8).
T1 sequence (Q9HAW8 whole entry): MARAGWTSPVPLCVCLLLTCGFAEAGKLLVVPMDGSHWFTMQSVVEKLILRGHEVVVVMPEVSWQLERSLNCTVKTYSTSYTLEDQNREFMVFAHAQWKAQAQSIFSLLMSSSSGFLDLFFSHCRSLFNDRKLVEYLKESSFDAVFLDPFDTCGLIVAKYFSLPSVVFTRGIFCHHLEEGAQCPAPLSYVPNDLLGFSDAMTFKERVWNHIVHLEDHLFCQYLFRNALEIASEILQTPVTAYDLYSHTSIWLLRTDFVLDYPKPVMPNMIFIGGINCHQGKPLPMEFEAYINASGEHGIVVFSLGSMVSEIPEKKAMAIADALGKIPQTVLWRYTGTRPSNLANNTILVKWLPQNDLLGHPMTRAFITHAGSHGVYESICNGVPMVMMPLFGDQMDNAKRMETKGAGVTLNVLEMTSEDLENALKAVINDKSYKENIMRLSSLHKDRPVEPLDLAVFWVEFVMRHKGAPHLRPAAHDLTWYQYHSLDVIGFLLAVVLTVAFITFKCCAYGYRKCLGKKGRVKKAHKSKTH
Put plainly: Activity of human UGT1A10 expressed in microsomes isolated from baculovirus infected insect cell assessed as enzyme-mediated 2-mercapto-3-(4-((6-methoxy-1-methyl-1H-benzo[d]imidazol-2-yl)methoxy)phenyl)propanoic acid formation at 20 uM after 4 hrs by radio-HPLC/LC-MS/MS analysis in presence of UDPGA. The essentials:
(§1)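 Alamethicin (50 μg/mg protein, 15 min on ice) pretreated expressed human UGT microsomes (1 mg/ml protein) from baculovirus-infected insect cells. Incubation with [¹⁴C]rivoglitazone (20 μM) in 100 mM Tris-HCl (pH 7.5) with 10 mM MgCl₂, started by 5 mM UDPGA, 4 h at 37°C with shaking. UGT insect-cell control supersomes were run alongside. Acetonitrile stop, concentrated supernatant analysed by radio-HPLC, LC-MS and LC-MS/MS.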

The target of data set [2] is T2, UDP-glucuronosyltransferase 1A3 (Homo sapiens, UniProt P35503).
T2 sequence (P35503 whole entry): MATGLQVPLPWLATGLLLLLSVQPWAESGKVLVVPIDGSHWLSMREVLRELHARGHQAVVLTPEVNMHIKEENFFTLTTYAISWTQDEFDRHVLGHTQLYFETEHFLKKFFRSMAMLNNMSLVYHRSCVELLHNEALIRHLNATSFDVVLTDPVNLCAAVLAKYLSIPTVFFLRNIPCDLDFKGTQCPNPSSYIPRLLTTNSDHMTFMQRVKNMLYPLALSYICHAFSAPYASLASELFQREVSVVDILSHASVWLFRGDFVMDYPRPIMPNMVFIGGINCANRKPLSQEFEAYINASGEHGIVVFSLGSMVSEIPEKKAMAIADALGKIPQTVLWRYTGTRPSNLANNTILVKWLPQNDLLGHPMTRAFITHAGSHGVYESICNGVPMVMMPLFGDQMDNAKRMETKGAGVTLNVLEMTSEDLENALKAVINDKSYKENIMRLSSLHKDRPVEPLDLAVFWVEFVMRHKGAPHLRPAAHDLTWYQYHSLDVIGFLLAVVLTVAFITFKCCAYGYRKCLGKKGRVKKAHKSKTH
Put plainly: Activity of human UGT1A3 expressed in microsomes isolated from baculovirus infected insect cell assessed as enzyme-mediated (2S,3S,4S,5R,6R)-3,4,5-trihydroxy-6-(5-(4-((6-methoxy-1-methyl-1H-benzo[d]imidazol-2-yl)methoxy)benzyl)-2,4-dioxothiazolidin-3-yl)tetrahydro-2H-pyran-2-carboxylic acid formation at 20 uM after 4 hrs by radio-HPLC/LC-MS/MS analysis in presence of UDPGA and UDPGA/SAM. The method in brief: as §1

Data set [3] deals with T3, UDP-glucuronosyltransferase 1A7 (Homo sapiens, UniProt Q9HAW7).
T3 sequence (Q9HAW7 whole entry): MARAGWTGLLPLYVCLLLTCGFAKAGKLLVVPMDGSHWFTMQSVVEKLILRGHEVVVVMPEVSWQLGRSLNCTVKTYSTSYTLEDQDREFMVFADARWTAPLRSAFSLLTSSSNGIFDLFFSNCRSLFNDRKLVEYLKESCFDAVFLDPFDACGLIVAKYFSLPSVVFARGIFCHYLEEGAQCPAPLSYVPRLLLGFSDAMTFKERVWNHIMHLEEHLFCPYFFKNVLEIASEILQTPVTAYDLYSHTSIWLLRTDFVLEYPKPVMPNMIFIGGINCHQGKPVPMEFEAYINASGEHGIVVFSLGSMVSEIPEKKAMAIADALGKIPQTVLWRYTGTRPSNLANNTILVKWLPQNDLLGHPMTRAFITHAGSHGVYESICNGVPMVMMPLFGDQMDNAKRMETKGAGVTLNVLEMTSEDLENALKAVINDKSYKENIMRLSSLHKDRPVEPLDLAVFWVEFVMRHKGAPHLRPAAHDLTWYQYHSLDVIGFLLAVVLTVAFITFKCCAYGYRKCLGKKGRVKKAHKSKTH
Put plainly: Activity of human UGT1A7 expressed in microsomes isolated from baculovirus infected insect cell assessed as enzyme-mediated 2-mercapto-3-(4-((6-methoxy-1-methyl-1H-benzo[d]imidazol-2-yl)methoxy)phenyl)propanoic acid formation at 20 uM after 4 hrs by radio-HPLC/LC-MS/MS analysis in presence of UDPGA.

The next data set has as its target T4, Cytochrome P450 2C8 (Homo sapiens, UniProt P10632).
T4 sequence (P10632 whole entry): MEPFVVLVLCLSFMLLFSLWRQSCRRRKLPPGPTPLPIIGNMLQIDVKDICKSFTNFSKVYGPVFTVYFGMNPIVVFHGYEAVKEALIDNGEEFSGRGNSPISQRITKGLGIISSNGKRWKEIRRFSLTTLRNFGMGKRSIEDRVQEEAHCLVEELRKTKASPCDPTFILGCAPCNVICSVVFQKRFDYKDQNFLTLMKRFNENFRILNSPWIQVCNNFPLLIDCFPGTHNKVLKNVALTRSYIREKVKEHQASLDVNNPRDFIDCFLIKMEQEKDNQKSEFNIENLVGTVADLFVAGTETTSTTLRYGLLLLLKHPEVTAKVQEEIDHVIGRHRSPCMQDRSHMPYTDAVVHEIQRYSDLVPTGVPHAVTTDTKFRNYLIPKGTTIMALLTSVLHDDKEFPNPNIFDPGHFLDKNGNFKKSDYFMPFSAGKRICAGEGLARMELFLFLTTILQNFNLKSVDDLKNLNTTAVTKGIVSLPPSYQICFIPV
Put plainly: Activity of human CYP2C8 expressed in microsomes isolated from baculovirus infected insect cell assessed as enzyme-mediated 2-amino-3-((1-carboxy-2-(4-((6-methoxy-1-methyl-1H-benzo[d]imidazol-2-yl)methoxy)phenyl)ethyl)disulfanyl)propanoic acid formation at 20 uM after 2 hrs by radio-HPLC/LC-MS/MS analysis. The method in brief: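 Baculovirus/insect-cell microsomes expressing single human CYPs, 1 mg/ml protein, with 50 mM potassium phosphate (pH 7.4) or 100 mM Tris-HCl (pH 7.5). NADPH-generating system: 2 mM NADP⁺, 20 mM glucose 6-phosphate, 2 units/ml G6PDH, 10 mM MgCl₂. [¹⁴C]rivoglitazone at 20 μM, 2 h at 37°C with shaking. Control used insect-cell control supersomes. Stopped with acetonitrile; supernatant concentrated under nitrogen; metabolites analysed by radio-HPLC, LC-MS and LC-MS/MS.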

Take `COc1ccc2nc(COc3ccc(C[14CH]4SC(=O)NC4=O)cc3)n(C)c2c1.Cl` (racemic): the Drug metabolism result in data set [1] is reported as “metabolite_not_detected”; in data set [2] it was “metabolite_detected”; in data set [3], “metabolite_not_detected”; at Cytochrome P450 2C8 it was “metabolite_not_detected”.
